In the M2OR odorant receptor database:

These molecules were tested against T1, OR2W1 (Homo sapiens) (UniProt Q9Y3N9). Details: stereoisomer not certain.
T1 sequence (whole entry): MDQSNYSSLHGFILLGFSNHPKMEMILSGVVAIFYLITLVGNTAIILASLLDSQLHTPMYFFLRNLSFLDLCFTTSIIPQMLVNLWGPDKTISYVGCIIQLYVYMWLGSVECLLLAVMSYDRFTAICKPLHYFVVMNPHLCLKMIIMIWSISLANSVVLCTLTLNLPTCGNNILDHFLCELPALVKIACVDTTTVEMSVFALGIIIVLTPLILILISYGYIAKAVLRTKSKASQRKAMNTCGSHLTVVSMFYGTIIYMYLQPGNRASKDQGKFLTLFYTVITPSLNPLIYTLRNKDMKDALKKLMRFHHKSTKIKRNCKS
Outline: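 Assay methods differ from source to source, frequently being transient luciferase assays in mammalian cell lines. For each receptor–molecule pair, the label responsive (active) applies when the original authors judged the measured signal statistically different from baseline, and non-responsive (inactive) applies otherwise.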

Odorant receptor agonist call, inactive:
CCCC(C)=O
CCC(=O)C1=NCCC1
CCCC=CC=O
CSC
CCCCC(=O)O
CC(C)CCCCCCCCCCC=O
CC(C)=CC1CC(C)CCO1 (centres undefined)
CC=O
C=CCSC
CCO
CCCCCC=O
CCC(=O)C(C)=O
CC(=O)C=CC1=C(C)CCCC1(C)C
Cc1ccc(O)cc1
CCCCCCCCCC(=O)[O-].[H+]
CCC(C)C=O (centres undefined)
CCCCCOC(=O)CCCCC
CC(C)CO
CCC(=O)O
CCC=CCC=O

Odorant receptor agonist call, active:
CCCCCCCC(=O)[O-].[H+]
CCCCCc1ccccn1
CCOc1ccc2ccccc2c1
CCCCCC(C)O (centres undefined)
CCCCC=CC=O
CCC=CCCC=CCO
CC(=O)OCC=C(C)C
CC(C)(S)CCOC=O
CCOC(=O)CCC(C)C
CCCCCCCCO
CCCCCC=CCCC=O
CCOC(=O)C1CCCCC1
CCCCCCC(C)=O
CCCCC(=O)OCC
